Reference: ChEMBL document CHEMBL1134691, “3-Phenyl-5-acyloxymethyl-2H,5H-furan-2-ones: synthesis and biological activity of a novel group of potential antifungal drugs” (2001)
≈ marks a conversion by molar mass, not a printed value.

How the values were obtained:
[1] = Inhibition of Trichophyton mentagrophytes 445 growth for 120 hours in vitro.; assay type: functional, Arthroderma benhamiae; conditions: Trichophyton benhamiae, 120 h; read-out: MIC
Procedure, shortened: (§1)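 Dermatophyte grown in MOPS-buffered (0.165 M, pH 7.0) RPMI 1640 containing L-glutamine, in an M27-A microdilution format. Inoculum 5 × 10^3 cfu/mL final. Compounds from DMSO stocks (≤2% final), 2-fold dilutions 1000–0.24 µmol/L. Incubated at 35 °C, growth judged visually at 72 and 120 h. MIC endpoint is 80% inhibition relative to control; measured twice in duplicate.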

[2] = tested on: Pichia kudriavzevii; assay: Inhibition of Candida krusei ATCC 6258 growth for 24 hours in vitro.; assay type: functional; conditions: Pichia kudriavzevii, ATCC 6258, 24 h; read-out: MIC
Procedure, shortened: (§2)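 NCCLS M27-A broth microdilution in RPMI 1640 with L-glutamine and 0.165 M MOPS, pH 7.0. Isolates kept on Sabouraud dextrose agar. Inoculum 5 × 10^3 cfu/mL final. Compounds were diluted in DMSO (≤2% final) and tested in 2-fold dilutions of 1000–0.24 µmol/L. Incubation at 35 °C, OD540 read at 24 and 48 h. MIC = 80% growth inhibition versus control; assays run twice in duplicate.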

[3] = tested on: Candida albicans; assay: Inhibition of Candida albicans ATCC 44859 growth for 48 hours in vitro.; assay type: functional; conditions: Candida albicans, ATCC 44859, 48 h; read-out: MIC; procedure, shortened: as §2
[4] = tested on: Candida parapsilosis; assay: Inhibition of Candida parapsilosis ATCC 22019 growth for 48 hours in vitro.; assay type: functional; conditions: Lodderomyces parapsilosis, ATCC 22019, 48 h; read-out: MIC; procedure, shortened: as §2
[5] = tested on: Candida albicans; assay: Inhibition of Candida albicans ATCC 90028 for 48 hours in vitro.; assay type: functional; conditions: Candida albicans, ATCC 90028, 48 h; read-out: MIC; procedure, shortened: as §2
[6] = tested on: Pichia kudriavzevii; assay: Inhibition of Candida krusei ATCC 6258 growth for 48 hours in vitro.; assay type: functional; conditions: Pichia kudriavzevii, ATCC 6258, 48 h; read-out: MIC; procedure, shortened: as §2
[7] = tested on: Trichosporon beigelii; assay: Inhibition of Trichosporon beigelli 1188 for 24 hours in vitro.; assay type: functional; conditions: Trichosporon beigelii, 24 h; read-out: MIC
Procedure, shortened: (§3)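 Microdilution following NCCLS M27-A. Medium: RPMI 1640 with L-glutamine, 0.165 M MOPS, pH 7.0. Final inoculum 5 × 10^3 cfu/mL. Compounds dissolved in DMSO, final ≤2%, serially halved from 1000 to 0.24 µmol/L. Incubated at 35 °C and read at 24 and 48 h. MIC defined as 80% inhibition of control growth; run twice in duplicate.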

[8] = tested on: Candida albicans; assay: Inhibition of Candida albicans ATCC 90028 for 24 hours in vitro.; assay type: functional; conditions: Candida albicans, ATCC 90028, 24 h; read-out: MIC; procedure, shortened: as §2
[9] = tested on: Pichia kudriavzevii; assay: Inhibition of Candida krusei E28 growth for 48 hours in vitro.; assay type: functional; conditions: Pichia kudriavzevii, 48 h; read-out: MIC; procedure, shortened: as §2
[10] = tested on: Nakaseomyces glabratus; assay: Inhibition of Candida glabrata 20/I growth for 24 hours in vitro.; assay type: functional; conditions: Nakaseomyces glabratus, 24 h; read-out: MIC; procedure, shortened: as §2
[11] = tested on: Candida tropicalis; assay: Inhibition of Candida tropicalis 156 growth for 48 hours in vitro.; assay type: functional; conditions: Candida tropicalis, 48 h; read-out: MIC; procedure, shortened: as §2
[12] = tested on: Clavispora lusitaniae; assay: Inhibition of Candida lusitaniae 2446/I growth for 48 hours in vitro.; assay type: functional; conditions: Clavispora lusitaniae, 48 h; read-out: MIC; procedure, shortened: as §2
[13] = tested on: Candida parapsilosis; assay: Inhibition of Candida parapsilosis ATCC 22019 growth for 24 hours in vitro.; assay type: functional; conditions: Lodderomyces parapsilosis, ATCC 22019, 24 h; read-out: MIC; procedure, shortened: as §2
[14] = tested on: Pichia kudriavzevii; assay: Inhibition of Candida krusei E28 growth for 24 hours in vitro.; assay type: functional; conditions: Pichia kudriavzevii, 24 h; read-out: MIC; procedure, shortened: as §2
[15] = tested on: Trichosporon beigelii; assay: Inhibition of Trichosporon beigelli 1188 for 48 hours in vitro.; assay type: functional; conditions: Trichosporon beigelii, 48 h; read-out: MIC; procedure, shortened: as §3
[16] = tested on: Nakaseomyces glabratus; assay: Inhibition of Candida glabrata 20/I growth for 48 hours in vitro.; assay type: functional; conditions: Nakaseomyces glabratus, 48 h; read-out: MIC; procedure, shortened: as §2
[17] = tested on: Candida tropicalis; assay: Inhibition of Candida tropicalis 156 growth for 24 hours in vitro.; assay type: functional; conditions: Candida tropicalis, 24 h; read-out: MIC; procedure, shortened: as §2
[18] = tested on: Clavispora lusitaniae; assay: Inhibition of Candida lusitaniae 2446/I growth for 24 hours in vitro.; assay type: functional; conditions: Clavispora lusitaniae, 24 h; read-out: MIC; procedure, shortened: as §2
[19] = tested on: Aspergillus fumigatus; assay: Inhibition of Aspergillus fumigatus 231 growth for 48 hours in vitro.; assay type: functional; conditions: Aspergillus fumigatus, 48 h; read-out: MIC
Procedure, shortened: (§4)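 Filamentous isolates tested by microdilution per NCCLS M27-A in RPMI 1640 plus L-glutamine, buffered with 0.165 M MOPS to pH 7.0. Final inoculum 5 × 10^3 cfu/mL. Compounds in DMSO (final ≤2%), 2-fold series over 1000–0.24 µmol/L. Plates held at 35 °C and read visually after 24 and 48 h. MIC taken as 80% inhibition of control growth; determined twice in duplicate.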

[20] = tested on: Candida albicans; assay: Inhibition of Candida albicans ATCC 44859 growth for 24 hours in vitro.; assay type: functional; conditions: Candida albicans, ATCC 44859, 24 h; read-out: MIC; procedure, shortened: as §2
[21] = tested on: Lichtheimia corymbifera; assay: In vitro inhibition of Absidia corymbifera 272 growth for 48 hours.; assay type: functional; conditions: Lichtheimia corymbifera, 48 h; read-out: MIC; procedure, shortened: as §4
[22] = tested on: Aspergillus fumigatus; assay: Inhibition of Aspergillus fumigatus 231 growth for 24 hours in vitro.; assay type: functional; conditions: Aspergillus fumigatus, 24 h; read-out: MIC; procedure, shortened: as §4
[23] = Inhibition of Trichophyton mentagrophytes 445 growth for 72 hours in vitro.; assay type: functional, Arthroderma benhamiae; conditions: Trichophyton benhamiae, 72 h; read-out: MIC; procedure, shortened: as §1
[24] = tested on: Lichtheimia corymbifera; assay: In vitro inhibition of Absidia corymbifera 272 growth for 24 hours.; assay type: functional; conditions: Lichtheimia corymbifera, 24 h; read-out: MIC; procedure, shortened: as §4

| Structure (SMILES) | MIC [1] [µM] | MIC [2] [µM] | MIC [3] [µM] | MIC [4] [µM] | MIC [5] [µM] | MIC [6] [µM] | MIC [7] [µM] | MIC [8] [µM] | MIC [9] [µM] | MIC [10] [µM] | MIC [11] [µM] | MIC [12] [µM] | MIC [13] [µM] | MIC [14] [µM] | MIC [15] [µM] | MIC [16] [µM] | MIC [17] [µM] | MIC [18] [µM] | MIC [19] [µM] | MIC [20] [µM] | also measured |
| --- | --- | --- | --- | --- | --- | --- | --- | --- | --- | --- | --- | --- | --- | --- | --- | --- | --- | --- | --- | --- | --- |
| COc1ccc(C2=CC(COC(=O)C(C)(C)C)OC2=O)cc1 (stereo unspecified) | 7.81 (≈ 2.38 µg/mL) | 62.5 (≈ 19 µg/mL) | 15.6 (≈ 4.76 µg/mL) | 62.5 (≈ 19 µg/mL) | 31.2 (≈ 9.51 µg/mL) | 62.5 (≈ 19 µg/mL) | 62.5 (≈ 19 µg/mL) | 31.2 (≈ 9.51 µg/mL) | 125 (≈ 38 µg/mL) | 31.2 (≈ 9.51 µg/mL) | 62.5 (≈ 19 µg/mL) | 31.2 (≈ 9.51 µg/mL) | 31.2 (≈ 9.51 µg/mL) | 62.5 (≈ 19 µg/mL) | 62.5 (≈ 19 µg/mL) | 31.2 (≈ 9.51 µg/mL) | 31.2 (≈ 9.51 µg/mL) | 31.2 (≈ 9.51 µg/mL) | 31.2 (≈ 9.51 µg/mL) | 0.98 (≈ 0.298 µg/mL) | MIC [21]: 125 µM (≈ 38 µg/mL); MIC [22]: 7.81 µM (≈ 2.38 µg/mL); MIC [23]: 7.81 µM (≈ 2.38 µg/mL); MIC [24]: 62.5 µM (≈ 19 µg/mL) |
| COc1ccc(C2=CC(COC(C)=O)OC2=O)cc1 (stereo unspecified) | 7.81 (≈ 2.05 µg/mL) | 62.5 (≈ 16.4 µg/mL) | 15.6 (≈ 4.1 µg/mL) | 62.5 (≈ 16.4 µg/mL) | 31.2 (≈ 8.2 µg/mL) | 125 (≈ 32.8 µg/mL) | 62.5 (≈ 16.4 µg/mL) | 31.2 (≈ 8.2 µg/mL) | 125 (≈ 32.8 µg/mL) | 31.2 (≈ 8.2 µg/mL) | 62.5 (≈ 16.4 µg/mL) | 62.5 (≈ 16.4 µg/mL) | 31.2 (≈ 8.2 µg/mL) | 62.5 (≈ 16.4 µg/mL) | 62.5 (≈ 16.4 µg/mL) | 31.2 (≈ 8.2 µg/mL) | 31.2 (≈ 8.2 µg/mL) | 31.2 (≈ 8.2 µg/mL) | 31.2 (≈ 8.2 µg/mL) | < 0.98 | MIC [21]: 62.5 µM (≈ 16.4 µg/mL); MIC [22]: 3.91 µM (≈ 1.03 µg/mL); MIC [23]: 7.81 µM (≈ 2.05 µg/mL); MIC [24]: 62.5 µM (≈ 16.4 µg/mL) |
| O=C1OC(CO)C=C1c1ccc(Br)cc1 (stereo unspecified) | 15.6 (≈ 4.21 µg/mL) | 500 (≈ 135 µg/mL) | 62.5 (≈ 16.8 µg/mL) | 500 (≈ 135 µg/mL) | 250 (≈ 67.3 µg/mL) | 1000 (≈ 269 µg/mL) | 125 (≈ 33.6 µg/mL) | 250 (≈ 67.3 µg/mL) | 500 (≈ 135 µg/mL) | 125 (≈ 33.6 µg/mL) | 500 (≈ 135 µg/mL) | 250 (≈ 67.3 µg/mL) | 250 (≈ 67.3 µg/mL) | 500 (≈ 135 µg/mL) | 500 (≈ 135 µg/mL) | 125 (≈ 33.6 µg/mL) | 250 (≈ 67.3 µg/mL) | 250 (≈ 67.3 µg/mL) | 125 (≈ 33.6 µg/mL) | 31.2 (≈ 8.41 µg/mL) | MIC [21]: 250 µM (≈ 67.3 µg/mL); MIC [22]: 62.5 µM (≈ 16.8 µg/mL); MIC [23]: 15.6 µM (≈ 4.21 µg/mL); MIC [24]: 250 µM (≈ 67.3 µg/mL) |
| O=C1OC(COC(=O)c2ccc(Cl)cc2)C=C1c1ccc(Br)cc1 (stereo unspecified) | 3.91 (≈ 1.59 µg/mL) | 7.81 (≈ 3.18 µg/mL) | 3.91 (≈ 1.59 µg/mL) | 15.6 (≈ 6.37 µg/mL) | 7.81 (≈ 3.18 µg/mL) | 15.6 (≈ 6.37 µg/mL) | 3.91 (≈ 1.59 µg/mL) | 3.91 (≈ 1.59 µg/mL) | 15.6 (≈ 6.37 µg/mL) | 1.95 (≈ 0.795 µg/mL) | 15.6 (≈ 6.37 µg/mL) | 7.81 (≈ 3.18 µg/mL) | 7.81 (≈ 3.18 µg/mL) | 7.81 (≈ 3.18 µg/mL) | 15.6 (≈ 6.37 µg/mL) | 1.95 (≈ 0.795 µg/mL) | 7.81 (≈ 3.18 µg/mL) | 3.91 (≈ 1.59 µg/mL) | 3.91 (≈ 1.59 µg/mL) | 1.95 (≈ 0.795 µg/mL) | MIC [21]: 15.6 µM (≈ 6.37 µg/mL); MIC [22]: 0.98 µM (≈ 0.399 µg/mL); MIC [23]: 1.95 µM (≈ 0.795 µg/mL); MIC [24]: 7.81 µM (≈ 3.18 µg/mL) |
